According to ChEMBL document CHEMBL1212820, “Novel hinge binder improves activity and pharmacokinetic properties of BRAF inhibitors” (J Med Chem, 2010):

Experiments:
[1] = molecular target: T1, Serine/threonine-protein kinase B-raf (Homo sapiens, UniProt P15056, V600E); assay: Inhibition of BRAF V600E mutant-mediated ERK phosphorylation in human WM266.4 cells; format: cell-based
How it was run: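 Cellular IC50 for inhibition of phosphoERK formation.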

[2] = Growth inhibition of human WM266.4 cells expressing BRAF V600E mutant after 5 days by SRB assay; format: functional; settings: WM 266-4, 120 h
How it was run: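 Antiproliferative SRB assay in WM266.4 (BRAF mutant), WM1361 (NRAS mutant) and D24 (BRAF/NRAS wild-type) melanoma cells, with GI50 derived from the assay.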

[3] = molecular target: T1, Serine/threonine-protein kinase B-raf; assay: Inhibition of B-Raf V600E mutant
How it was run: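 Enzymatic IC50 determined in vitro against purified V600E BRAF.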

T1 sequence (P15056 2-766 V600E limits assumed): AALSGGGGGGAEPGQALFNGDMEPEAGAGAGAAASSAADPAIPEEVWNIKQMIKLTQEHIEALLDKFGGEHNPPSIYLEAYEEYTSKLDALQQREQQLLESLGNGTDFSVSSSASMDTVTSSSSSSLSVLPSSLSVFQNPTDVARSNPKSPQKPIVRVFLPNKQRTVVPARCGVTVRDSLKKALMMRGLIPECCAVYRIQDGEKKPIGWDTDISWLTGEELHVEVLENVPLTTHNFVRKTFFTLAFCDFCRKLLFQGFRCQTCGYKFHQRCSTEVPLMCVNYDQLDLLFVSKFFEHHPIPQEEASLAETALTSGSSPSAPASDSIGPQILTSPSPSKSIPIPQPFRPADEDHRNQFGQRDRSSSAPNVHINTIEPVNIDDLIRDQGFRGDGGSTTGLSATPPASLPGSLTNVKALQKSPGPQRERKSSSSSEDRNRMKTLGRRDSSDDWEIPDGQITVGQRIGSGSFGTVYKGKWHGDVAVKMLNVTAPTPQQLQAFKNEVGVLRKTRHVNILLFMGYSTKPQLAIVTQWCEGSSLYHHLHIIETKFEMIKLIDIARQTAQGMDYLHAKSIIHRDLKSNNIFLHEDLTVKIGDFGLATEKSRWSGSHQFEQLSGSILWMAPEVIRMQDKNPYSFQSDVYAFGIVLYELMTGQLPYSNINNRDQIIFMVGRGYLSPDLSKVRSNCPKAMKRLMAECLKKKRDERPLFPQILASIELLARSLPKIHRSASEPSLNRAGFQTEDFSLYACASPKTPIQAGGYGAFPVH

| Structure (SMILES) | IC50 [1] [µM] | GI50 [2] [µM] | IC50 [3] [µM] |
| --- | --- | --- | --- |
| O=C(Nc1ccc(Oc2ccnc3[nH]c(S)nc23)cc1F)Nc1cc(C(F)(F)F)ccc1F | 13 | 0.97 | 0.017 |
| CC(C)(C)c1cc(NC(=O)Nc2ccc(Oc3ccnc4[nH]c(=O)c(=O)[nH]c34)cc2F)n(-c2ccccc2)n1 | 0.273 | 0.299 | 0.19 |
| Cc1nc2nccc(Oc3ccc(NC(=O)Nc4cc(C(C)(C)C)nn4-c4ccccc4)c(F)c3)c2[nH]c1=O | 0.39 | 0.43 | 8.5 |
| Cc1ccc(-n2nc(C(C)(C)C)cc2NC(=O)Nc2ccc(Oc3ccnc4[nH]c(=O)cnc34)c3ccccc23)cc1 | 0.01 | 0.08 | 0.08 |
| CSc1cc(Oc2ccnc3ncc(=O)[nH]c23)ccc1NC(=O)Nc1cc(C(F)(F)F)ccc1F | 6.6 | 5 | 0.246 |
| Cc1ccc(-n2nc(C(C)(C)C)cc2NC(=O)Nc2ccc(Oc3ccnc4[nH]c(=O)c(N)nc34)cc2F)cc1 | 0.011 | 0.008 | 0.32 |
| CN(C)Cc1nc2c(Oc3ccc(NC(=O)Nc4cc(C(F)(F)F)ccc4F)c(F)c3)ccnc2[nH]1 | > 10 | 1.4 | 0.73 |
| CC(C)(C)c1cc(NC(=O)Nc2ccc(Oc3ccnc4ncc(=O)[nH]c34)c3ccccc23)n(-c2ccccc2)n1 | 0.048 | 0.073 | 0.264 |
| CSc1cc(Oc2ccnc3[nH]c(=O)cnc23)ccc1NC(=O)Nc1ccc(Cl)c(C(F)(F)F)c1 | 0.187 | 0.118 | 0.004 |
| CC(C)(C)c1cc(NC(=O)Nc2ccc(Oc3ccnc4[nH]c(=O)c(N)nc34)c3ccccc23)n(-c2ccccc2)n1 | 0.007 | 0.009 | 0.085 |
| CN(C)c1nc2c(Oc3ccc(NC(=O)Nc4cc(C(F)(F)F)ccc4F)c(F)c3)ccnc2[nH]1 | 6 | 0.116 | 0.025 |
| O=C(Nc1ccc(Oc2ccnc3[nH]c(=O)c(=O)[nH]c23)cc1F)Nc1cc(C(F)(F)F)ccc1F | 0.6 | 1.45 | 0.005 |
| CC(C)(C)c1cccc(C(=O)Nc2cccc(Oc3ccnc4ncc(=O)[nH]c34)c2)c1 | 3.5 | 2.54 | 0.034 |
| CSc1cc(Oc2ccnc3[nH]c(=O)c(=O)[nH]c23)ccc1NC(=O)Nc1cc(C(F)(F)F)ccc1F | 0.55 | 0.19 | 0.002 |
| O=C(Nc1ccc(Oc2ccnc3[nH]c(=O)cnc23)cc1)Nc1ccc(Cl)c(C(F)(F)F)c1 | 4.89 | 9.1 | 0.011 |
| Cc1nc2c(Oc3ccc(NC(=O)Nc4cc(C(C)(C)C)nn4-c4ccccc4)c4ccccc34)ccnc2[nH]c1=O | 0.008 | 0.057 | 0.067 |
| CSc1cc(Oc2ccnc3[nH]c(=O)c(C)nc23)ccc1NC(=O)Nc1cc(C(C)(C)C)nn1-c1ccccc1 | 0.003 | 0.004 | 0.02 |
| Nc1nc2c(Oc3ccc(NC(=O)Nc4cc(C(F)(F)F)ccc4F)c4ccccc34)ccnc2[nH]c1=O | 0.049 | 0.015 | 0.005 |
| CSc1cc(Oc2ccnc3[nH]c(=O)cnc23)ccc1NC(=O)Nc1cc(C(F)(F)F)ccc1F | 0.195 | 0.096 | 0.004 |
| Nc1nc2nccc(Oc3ccc(NC(=O)Nc4cc(C(F)(F)F)ccc4F)c(F)c3)c2[nH]c1=O | 9.9 | 6.5 | 0.168 |
| O=C(Nc1ccc(Oc2ccnc3nc(N4CCOCC4)cnc23)cc1F)Nc1cc(C(F)(F)F)ccc1F | 3.8 | 1.12 | 0.097 |
| CC(C)(C)c1cc(NC(=O)Nc2ccc(Oc3ccnc4nc(N5CCOCC5)cnc34)cc2F)n(-c2ccccc2)n1 | 0.75 | 0.428 | 8.2 |

| Structure (SMILES) | IC50 [1] [µM] | GI50 [2] [µM] | IC50 [3] [µM] |
| --- | --- | --- | --- |
| O=C(Nc1cccc(Oc2ccnc3[nH]c(=O)cnc23)c1)c1cccc(OC(F)(F)F)c1 | 4 | 9.9 | 0.021 |
| O=C(Nc1cccc(Oc2ccnc3[nH]c(=O)cnc23)c1)Nc1cc(C(F)(F)F)ccc1F | 10 | 10 | 0.04 |
| O=C(Nc1ccc(Oc2ccnc3[nH]cnc23)cc1F)Nc1cc(C(F)(F)F)ccc1F | 8.5 | 4.85 | 0.042 |
| CC(C)(C)c1cc(NC(=O)Nc2ccc(Oc3ccnc4nc(N)c(=O)[nH]c34)c3ccccc23)n(-c2ccccc2)n1 | 0.036 | 0.018 | 0.405 |
| Cc1nc2nccc(Oc3ccc(NC(=O)Nc4cc(C(C)(C)C)nn4-c4ccccc4)c4ccccc34)c2[nH]c1=O | 0.141 | 0.095 | 3 |
| Cc1nc2nccc(Oc3ccc(NC(=O)Nc4cc(C(F)(F)F)ccc4F)c4ccccc34)c2[nH]c1=O | 3.4 | 8.5 | 0.108 |
| Cc1ccc(-n2nc(C(C)(C)C)cc2NC(=O)Nc2ccc(Oc3ccnc4ncc(=O)[nH]c34)cc2)cc1 | 0.634 | 0.67 | 2.29 |
| O=C(Nc1ccc(Cl)c(C(F)(F)F)c1)Nc1ccc(Oc2ccnc3ncc(=O)[nH]c23)cc1F | 16 | 3.9 | 0.059 |
| CN(C)c1cnc2c(Oc3ccc(NC(=O)Nc4cc(C(F)(F)F)ccc4F)c(F)c3)ccnc2n1 | 20 | 55 | 0.22 |
| Cn1nc(C(C)(C)C)cc1NC(=O)Nc1ccc(Oc2ccnc3[nH]c(=O)cnc23)cc1F | 0.62 | 0.76 | 0.017 |
| Nc1nc2c(Oc3ccc(NC(=O)Nc4cc(C(F)(F)F)ccc4F)c(F)c3)ccnc2[nH]c1=O | 1.55 | 1.55 | 0.03 |
| Cc1ccc(-n2nc(C(C)(C)C)cc2NC(=O)Nc2ccc(Oc3ccnc4c3NCC(=O)N4)cc2F)cc1 | 0.011 | 0.034 | 0.051 |
| O=C(Nc1ccc(Oc2ccnc3[nH]nnc23)cc1F)Nc1cc(C(F)(F)F)ccc1F | 24 | 39 | 0.069 |
| CC(C)(C)c1cccc(C(=O)Nc2cccc(Oc3ccnc4[nH]c(=O)cnc34)c2)c1 | 0.85 | 1.7 | 0.007 |
| O=C(Nc1cc(C(F)(F)F)ccc1F)Nc1ccc(Oc2ccnc3[nH]c(=O)c(C(F)(F)F)nc23)c2ccccc12 | > 10 | > 10 | 0.134 |
| O=C(Nc1ccc(Oc2ccnc3[nH]c(=O)c(=O)[nH]c23)cc1)Nc1ccc(Cl)c(C(F)(F)F)c1 | 5.2 | 3.19 | 0.021 |
| O=C1CNc2nccc(Oc3ccc(NC(=O)Nc4cc(C(F)(F)F)ccc4F)cc3)c2N1 | 3.5 | 1.69 | 0.054 |
| CC(C)(C)c1cc(NC(=O)Nc2ccc(Oc3ccnc4ncc(=O)[nH]c34)cc2F)n(-c2ccccc2)n1 | 0.65 | 0.94 | 0.94 |
| CC(C)(C)c1cc(NC(=O)Nc2cccc(Oc3ccnc4ncc(=O)[nH]c34)c2)n(-c2ccccc2)n1 | 1.7 | 1.6 | 0.64 |
| CN(C)c1cnc2c(Oc3ccc(NC(=O)Nc4cc(C(C)(C)C)nn4-c4ccccc4)c(F)c3)ccnc2n1 | 1.7 | 1.1 | > 10 |
| CSc1cc(Oc2ccnc3[nH]c(=O)c(=O)[nH]c23)ccc1NC(=O)Nc1ccc(Cl)c(C(F)(F)F)c1 | 0.59 | 0.22 | 0.003 |
